Experimental data published in ChEMBL document CHEMBL4699510, “Discovery of a series of ester-substituted NLRP3 inflammasome inhibitors” (Bioorg Med Chem Lett, 2020).

Key:
[1] = target: NACHT, LRR and PYD domains-containing protein 3 (Homo sapiens, UniProt Q96P20); assay: Inhibition of NLRP3 in human PBMC cells assessed as inhibition of LPS and ATP-induced IL-1beta production; format: cell-based
[2] = Effective permeability of compound by PAMPA; format: ADME; details: read-out: Peff
[3] = Inhibition of IL-6 production in human PBMC
[4] = Inhibition of TNFalpha production in human PBMC
[5] = Stability in human blood assessed as compound remaining measured after 1 hr; format: ADME, tissue-based; details: read-out: Stabilty
How it was run: (§1)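 Compound incubated in whole blood (human or mouse) at 37° C for one hour; stability expressed as percentage of compound remaining.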

[6] = Stability in mouse blood assessed as compound remaining measured after 1 hr; format: ADME, tissue-based; details: read-out: Stabilty; how it was run: as §1

Sequence of NACHT, LRR and PYD domains-containing protein 3 (Q96P20 whole entry, the tested form may be a part): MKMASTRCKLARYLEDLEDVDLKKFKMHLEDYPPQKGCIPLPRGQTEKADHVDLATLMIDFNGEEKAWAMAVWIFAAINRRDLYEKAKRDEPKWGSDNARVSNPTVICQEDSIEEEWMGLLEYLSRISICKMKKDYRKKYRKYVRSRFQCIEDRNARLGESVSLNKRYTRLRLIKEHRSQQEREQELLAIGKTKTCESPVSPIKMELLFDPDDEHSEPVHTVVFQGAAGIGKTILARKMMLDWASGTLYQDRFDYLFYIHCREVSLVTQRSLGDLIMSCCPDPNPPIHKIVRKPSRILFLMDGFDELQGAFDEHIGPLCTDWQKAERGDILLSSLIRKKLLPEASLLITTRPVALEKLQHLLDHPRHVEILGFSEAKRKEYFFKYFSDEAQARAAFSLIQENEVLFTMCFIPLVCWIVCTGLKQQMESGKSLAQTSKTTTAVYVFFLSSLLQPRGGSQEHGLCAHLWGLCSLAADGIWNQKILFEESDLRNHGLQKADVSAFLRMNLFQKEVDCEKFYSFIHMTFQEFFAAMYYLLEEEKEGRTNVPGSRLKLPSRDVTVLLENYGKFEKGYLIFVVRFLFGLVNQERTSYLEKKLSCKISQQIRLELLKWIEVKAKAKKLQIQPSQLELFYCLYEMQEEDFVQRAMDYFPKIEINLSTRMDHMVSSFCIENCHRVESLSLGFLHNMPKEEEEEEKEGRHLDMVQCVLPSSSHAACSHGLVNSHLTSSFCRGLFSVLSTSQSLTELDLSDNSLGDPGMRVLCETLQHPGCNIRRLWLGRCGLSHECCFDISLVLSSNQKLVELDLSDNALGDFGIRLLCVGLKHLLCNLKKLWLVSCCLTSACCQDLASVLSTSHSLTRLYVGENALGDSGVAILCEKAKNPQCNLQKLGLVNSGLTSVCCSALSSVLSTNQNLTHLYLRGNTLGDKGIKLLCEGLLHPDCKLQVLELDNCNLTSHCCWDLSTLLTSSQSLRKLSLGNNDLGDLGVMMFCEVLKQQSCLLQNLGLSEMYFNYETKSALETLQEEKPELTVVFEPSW

| IC50 [1] [µM] | Compound | further results |
| --- | --- | --- |
| > 20 | COC(=O)[C@@H](Cc1ccncc1)NC(=O)Nc1c2c(cc3c1CCC3)CCC2 |  |
| > 20 | CCOC(=O)CNC(=O)NC(c1ccccc1)c1ccccc1 |  |
| > 20 | Cc1nnc(CNC(=O)Nc2c3c(cc4c2CCC4)CCC3)o1 |  |
| > 20 | O=C(O)CC(=O)Nc1c2c(cc3c1CCC3)CCC2 |  |
| > 20 | O=C(CS(=O)(=O)Nc1ccccc1)Nc1c2c(cc3c1CCC3)CCC2 |  |
| > 20 | COC(=O)C(CCc1ccccc1)NC(=O)Nc1c2c(cc3c1CCC3)CCC2 (stereo not drawn) |  |
| > 20 | CCOC(=O)CNC(=O)Nc1c(C)cccc1C |  |
| > 20 | CCOC(=O)CNC(=O)Nc1c2c(nc3c1CCC3)CCC2 |  |
| > 20 | CC(C)(O)c1coc(S(=O)(=O)NC(=O)Nc2cccc3c2CCC3)c1 |  |
| > 20 | CCOC(=O)CNC(=O)Nc1c2c(c(Cl)c3c1CCC3)CCC2 |  |
| > 20 | CC(C)(O)c1coc(S(=O)(=O)NC(=O)Nc2ccccc2)c1 |  |

Second part, the compound before the results:

| Compound | IC50 [1] [µM] | further results |
| --- | --- | --- |
| CCOC(=O)CNC(=O)NC12CC3CC(CC(C3)C1)C2 | > 20 |  |
| O=C(CNS(=O)(=O)c1ccccc1)Nc1c2c(cc3c1CCC3)CCC2 | > 20 |  |
| COC(=O)CNC(=O)Nc1c(C(C)C)cccc1C(C)C | > 20 |  |
| COC(=O)CC(=O)Nc1c2c(cc3c1CCC3)CCC2 | > 20 |  |
| COC(=O)C(C)(C)NC(=O)Nc1c2c(cc3c1CCC3)CCC2 | > 20 |  |
| CC(C)(O)c1coc(S(=O)(=O)[N-]C(=O)Nc2c3c(cc4c2CCC4)CCC3)c1.[Na+] |  | Papp [2]: < 0.0003 ×10⁻⁶ cm/s; IC50 [3]: > 40 µM; IC50 [4]: > 40 µM |
| CNC(=O)CNC(=O)Nc1c2c(cc3c1CCC3)CCC2 | > 20 |  |
| Cc1nc(CNC(=O)Nc2c3c(cc4c2CCC4)CCC3)no1 | > 20 |  |
| CCOC(=O)CNC(=O)Nc1c2c(cc3c1CCC3)CCCC2 | > 20 |  |
| CC(C)(C)OC(=O)CNC(=O)Nc1c2c(cc3c1CCC3)CCC2 | > 20 |  |
| CCOC(=O)[C@@H](Cc1ncccn1)NC(=O)Nc1c2c(cc3c1CCC3)CCC2 |  | Papp [2]: 8.2 ×10⁻⁶ cm/s; remaining at 1 h [5]: 92.4%; IC50 [3]: 4.3 µM; remaining at 1 h [6]: 0%; IC50 [4]: 2.7 µM |
| CN(C)C(=O)CNC(=O)Nc1c2c(cc3c1CCC3)CCC2 | > 20 |  |
| O=C(O)CNC(=O)Nc1c2c(cc3c1CCC3)CCC2 | > 20 |  |
| CCOC(=O)[C@@H](Cc1cnccn1)NC(=O)Nc1c2c(cc3c1CCC3)CCC2 |  | Papp [2]: 13.9 ×10⁻⁶ cm/s; remaining at 1 h [5]: 79.2%; remaining at 1 h [6]: 0% |
